Active and inactive are the calls of the source. The calls are words filed in the database; no cut-off is given here.
Columns and labels:
[1] = Inhibition of Trypanosoma brucei PTR1 using H2B as substrate preincubated for 10 mins followed by NADPH addition and measured up to 50 mins relative to control
Procedure, shortened: (§1)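 Purified recombinant LmPTR1 or TbPTR1 in a coupled enzyme assay. Nine-point dose response from 0.5 to 100 μM. IC50, pIC50 and Hill slope from a 4-parameter logistic fit. Ki derived by the competitive model Ki = IC50/((S/Km)+1).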

Pteridine reductase 1 = biological target: T1, Pteridine reductase 1 (Leishmania major, UniProt Q01782); assay: Inhibition of Leishmania major PTR1 using H2B as substrate preincubated for 10 mins followed by NADPH addition and measured up to 50 mins relative to control; procedure, shortened: as §1
T1 sequence (Q01782 whole entry): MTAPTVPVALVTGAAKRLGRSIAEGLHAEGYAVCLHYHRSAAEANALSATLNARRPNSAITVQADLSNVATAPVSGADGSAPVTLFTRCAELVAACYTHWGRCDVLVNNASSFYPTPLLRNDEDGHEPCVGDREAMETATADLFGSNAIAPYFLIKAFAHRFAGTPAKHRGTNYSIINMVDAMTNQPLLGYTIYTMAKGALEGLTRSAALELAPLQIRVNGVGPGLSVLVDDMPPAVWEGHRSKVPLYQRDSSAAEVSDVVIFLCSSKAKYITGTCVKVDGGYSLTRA

Trypanosoma brucei = assay: Inhibition of Trypanosoma brucei PTR1 at 50 uM using H2B as substrate preincubated for 10 mins followed by NADPH addition and measured up to 50 mins relative to control; settings: time min <=60
hERG (KCNH2) = hERG (KCNH2) (Homo sapiens, UniProt Q12809); assay: Inhibition of human ERG at 10 uM by fluorescence polarization assay relative to control
Chain of hERG (KCNH2) (Q12809 whole entry): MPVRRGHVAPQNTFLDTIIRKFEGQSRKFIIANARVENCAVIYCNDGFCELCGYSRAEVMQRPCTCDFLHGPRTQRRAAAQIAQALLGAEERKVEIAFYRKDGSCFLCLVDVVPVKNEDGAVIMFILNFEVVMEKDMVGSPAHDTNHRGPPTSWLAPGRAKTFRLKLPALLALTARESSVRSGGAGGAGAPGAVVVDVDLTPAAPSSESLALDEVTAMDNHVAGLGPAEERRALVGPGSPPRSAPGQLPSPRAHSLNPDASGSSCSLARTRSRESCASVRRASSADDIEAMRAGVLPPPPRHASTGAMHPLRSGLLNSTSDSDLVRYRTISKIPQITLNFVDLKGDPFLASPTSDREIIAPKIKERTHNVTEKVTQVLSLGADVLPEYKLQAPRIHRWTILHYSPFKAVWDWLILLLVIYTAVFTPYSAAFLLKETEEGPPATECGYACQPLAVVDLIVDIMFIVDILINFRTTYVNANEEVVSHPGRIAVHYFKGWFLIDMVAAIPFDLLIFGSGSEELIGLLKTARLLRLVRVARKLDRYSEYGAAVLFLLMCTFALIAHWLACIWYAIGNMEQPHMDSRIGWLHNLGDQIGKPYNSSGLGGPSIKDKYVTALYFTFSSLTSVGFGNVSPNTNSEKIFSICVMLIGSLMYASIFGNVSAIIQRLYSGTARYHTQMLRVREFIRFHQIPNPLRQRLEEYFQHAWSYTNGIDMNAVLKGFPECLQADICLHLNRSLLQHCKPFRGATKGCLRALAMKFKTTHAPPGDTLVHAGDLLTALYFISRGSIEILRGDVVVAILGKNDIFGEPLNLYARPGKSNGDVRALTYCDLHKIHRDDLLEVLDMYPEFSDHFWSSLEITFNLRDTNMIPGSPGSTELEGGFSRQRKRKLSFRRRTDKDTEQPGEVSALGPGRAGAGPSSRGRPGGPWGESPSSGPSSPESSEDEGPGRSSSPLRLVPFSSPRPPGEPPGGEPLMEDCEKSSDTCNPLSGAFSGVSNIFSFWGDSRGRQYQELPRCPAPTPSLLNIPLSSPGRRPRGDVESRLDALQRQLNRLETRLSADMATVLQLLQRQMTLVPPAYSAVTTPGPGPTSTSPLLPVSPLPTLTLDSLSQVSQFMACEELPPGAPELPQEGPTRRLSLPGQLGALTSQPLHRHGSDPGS
Procedure, shortened: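 hERG inhibition measured by fluorescence polarization (Predictor hERG assay), with compound at 10 μM.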

[2] = test system: Trypanosoma brucei brucei; assay: Antitrypanosomal activity against bloodstream form of trypanosoma brucei brucei 427 assessed as inhibition of parasitic growth at 0.1 uM after 72 hrs in presence of MTX by resazurin staining based fluorescence assay relative to control; format: functional; settings: read-out: GI
Procedure, shortened: (§2)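 T. brucei bloodstream forms in a modified resazurin-based growth assay. EC50 (concentration inhibiting growth by 50%) obtained by nonlinear regression. Combination wells contained 4 μM MTX (methotrexate); single-agent MTX was run at 4 μM. Single-concentration tests used 10, 1 or 0.1 μM of test compound.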

[3] = test system: Trypanosoma brucei brucei; assay: Antitrypanosomal activity against bloodstream form of trypanosoma brucei brucei 427 assessed as reduction in parasitic growth after 72 hrs by resazurin staining based fluorescence assay; format: functional, organism-based; procedure, shortened: as §2
[4] = test system: Trypanosoma brucei brucei; assay: Antitrypanosomal activity against bloodstream form of trypanosoma brucei brucei 427 assessed as inhibition of parasitic growth at 0.1 uM after 72 hrs by resazurin staining based fluorescence assay relative to control; format: functional, organism-based; procedure, shortened: as §2
[5] = test system: Trypanosoma brucei brucei; assay: Antitrypanosomal activity against bloodstream form of trypanosoma brucei brucei 427 assessed as potentiation index at 0.1 uM after 72 hrs in presence of MTX by resazurin staining based fluorescence assay; format: functional
Procedure, shortened: (§3)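 Synergy index taken as the activity of test compound plus 4 μM MTX, divided by the summed activities of test compound alone and 4 μM MTX alone. Resazurin-based assay on T. brucei bloodstream forms.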

[6] = test system: Trypanosoma brucei brucei; assay: Antitrypanosomal activity against bloodstream form of trypanosoma brucei brucei 427 assessed as inhibition of parasitic growth at 10 uM after 72 hrs by resazurin staining based fluorescence assay relative to control; format: functional; procedure, shortened: as §2
[7] = test system: Trypanosoma brucei brucei; assay: Antitrypanosomal activity against bloodstream form of trypanosoma brucei brucei 427 assessed as potentiation index at 10 uM after 72 hrs in presence of MTX by resazurin staining based fluorescence assay; format: functional; procedure, shortened: as §3
[8] = test system: Trypanosoma brucei brucei; assay: Antitrypanosomal activity against bloodstream form of trypanosoma brucei brucei 427 assessed as inhibition of parasitic growth at 10 uM after 72 hrs in presence of MTX by resazurin staining based fluorescence assay relative to control; format: functional; settings: for inhibition of growth at 10 µM: read-out: GI; procedure, shortened: as §2
[9] = Selectivity ratio Ki for inhibition of inhibition of Leishmania major PTR1 to Ki for inhibition of Trypanosoma brucei PTR1
Procedure, shortened: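 Ki values for LmPTR1 and TbPTR1, each calculated from the coupled-assay IC50 with the competitive model Ki = IC50/((S/Km)+1).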

CYP2D6 = CYP2D6 (Homo sapiens, UniProt P10635); assay: Inhibition of CYP2D6 (unknown origin) at 10 uM by P450-Glo assay relative to control; format: ADME
Chain of CYP2D6 (P10635 whole entry): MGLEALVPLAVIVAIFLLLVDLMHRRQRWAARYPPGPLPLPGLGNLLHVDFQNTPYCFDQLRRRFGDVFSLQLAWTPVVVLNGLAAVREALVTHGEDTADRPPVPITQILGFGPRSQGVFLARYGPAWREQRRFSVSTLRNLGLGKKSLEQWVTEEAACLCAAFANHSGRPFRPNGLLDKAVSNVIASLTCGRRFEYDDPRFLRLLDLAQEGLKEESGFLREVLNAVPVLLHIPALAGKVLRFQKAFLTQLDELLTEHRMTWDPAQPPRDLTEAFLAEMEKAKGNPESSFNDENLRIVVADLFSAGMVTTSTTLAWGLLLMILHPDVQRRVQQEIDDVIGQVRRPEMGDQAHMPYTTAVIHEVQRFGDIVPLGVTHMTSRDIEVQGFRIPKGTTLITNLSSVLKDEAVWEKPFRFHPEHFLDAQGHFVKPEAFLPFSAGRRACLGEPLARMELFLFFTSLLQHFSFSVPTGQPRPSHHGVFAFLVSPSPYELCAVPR
Procedure, shortened: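 CYP2D6 inhibition measured in the P450-Glo luminescent platform, with compound at 10 μM.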

[10] = test system: Trypanosoma brucei brucei; assay: Antitrypanosomal activity against bloodstream form of trypanosoma brucei brucei 427 assessed as inhibition of parasitic growth at 4 uM after 72 hrs in presence of MTX by resazurin staining based fluorescence assay relative to control; format: functional; settings: read-out: GI; procedure, shortened: as §2
[11] = test system: Trypanosoma brucei brucei; assay: Antitrypanosomal activity against bloodstream form of trypanosoma brucei brucei 427 assessed as inhibition of parasitic growth at 1 uM after 72 hrs by resazurin staining based fluorescence assay relative to control; format: functional, organism-based; procedure, shortened: as §2
[12] = test system: Trypanosoma brucei brucei; assay: Antitrypanosomal activity against bloodstream form of trypanosoma brucei brucei 427 assessed as potentiation index at 1 uM after 72 hrs in presence of MTX by resazurin staining based fluorescence assay; format: functional; procedure, shortened: as §3
[13] = test system: Trypanosoma brucei brucei; assay: Antitrypanosomal activity against bloodstream form of trypanosoma brucei brucei 427 assessed as inhibition of parasitic growth at 1 uM after 72 hrs in presence of MTX by resazurin staining based fluorescence assay relative to control; format: functional; settings: read-out: GI; procedure, shortened: as §2
[14] = Cytotoxicity against human A549 cells assessed as reduction in cell viability by Cell Titer-Glo assay; format: cell-based
Procedure, shortened: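 A549 cells from DSMZ, grown in DMEM with 10% v/v FCS, 100 μg/mL streptomycin and 100 U/mL penicillin G. Viability read by CellTiter-Glo luminescence of cellular ATP, which scales with cell number. GI50 reported.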

[15] = Cytotoxicity against human THP-1 cells assessed as reduction in cell viability by MTT assay; format: cell-based
[16] = Trypanosoma brucei, 427, 72 h, read-out: IC50

Compound	Ki ([1]; read-out: Ki) [µM]	Ki (Pteridine reductase 1) [µM]	inhibition (Trypanosoma brucei) [%]	inhibition of growth at 0.1 µM [2] [%]	IC50 [3, 16] [µM]	growth inhibition (GI) [4]	Activity_index [5]	IC50 [3]	growth inhibition (GI) [6]	Activity_index [7]	inhibition of growth at 10 µM [8] [%]	further results
Oc1ccc(-c2ccc(-c3cc(O)cc(O)c3)c(-c3ccccc3)c2)cc1	> 100	5.7	> 85									IC50 [1]: > 100 µM
Nc1nc(NCc2ccccc2)cc(NCc2ccccc2)n1		> 100										Ki [1]: Not Active; inhibition at 10 µM (hERG (KCNH2)): > 50%
O=C1CCCCCNCc2ccc(cc2)-c2ccc(cc2)CNCCCCCC(=O)N(Cc2ccccc2)CCCCCCCCN1Cc1ccccc1	1.6	19.2	> 85	41	0.56	inactive	1.2					
O=C1CCCCCNCc2ccc(cc2)CNCCCCCC(=O)N(Cc2ccccc2)CCCCCCCCN1Cc1ccccc1	1.7	> 100	> 85	43	0.61	inactive	1.4					IC50 (Pteridine reductase 1): > 100 µM
COc1ccc(COc2cc(N)nc(N)n2)cc1	0.8	> 100						Not Active	inactive	2.2	42	
Cn1cnc2c(N)nc(CCc3ccccc3)nc21	4.9	12	> 85					Not Active		1.7	56	
Cl.Fc1ccc(N(CCNCCCc2ccccc2)c2ccc(F)cc2)cc1	2.2	> 100	> 85	46	2.45	inactive	1.1					IC50 (Pteridine reductase 1): > 100 µM; Ratio Ki [9]: > 45
4-(4-Methoxybenzylamino)2,6-diaminopyrimidine									inactive			Activity index [7]: 2.2; growth inhibition (GI) [8]: 41%
O=C1CCCCCNCc2ccc(cc2)Cc2ccc(cc2)CNCCCCCC(=O)N(Cc2ccccc2)CCCCCCCCN1Cc1ccccc1	2.7	14.8	> 85	42	0.58	inactive	1.1					
NCCCCCCN1CC[C@H]2COc3ccccc3[C@H]21	1.6	> 100	> 85					Not Active	inactive	1.3	51	IC50 (Pteridine reductase 1): > 100 µM; Ratio Ki [9]: > 62.5
Nc1cc(NCc2ccccc2)nc(N)n1	3.4	> 100						Not Active	inactive	1.3	24	inhibition at 10 µM (CYP2D6): 30%; inhibition at 10 µM (hERG (KCNH2)): > 50%
CN(Cc1cnc2nc(N)nc(N)c2n1)c1ccc(C(=O)N[C@@H](CCC(=O)O)C(=O)O)cc1 [METHOTREXATE]												inhibition of growth at 4 µM [10]: 19%
Nc1cc(NCc2ccc(-c3ccccc3)cc2)nc(N)n1	0.2	15.3			3.7							growth inhibition (GI) [11]: Active; Activity_index [12]: 2.3; inhibition of growth at 1 µM [13]: 49%; inhibition of growth at 10 µM ([6]; read-out: GI): > 80%; GI50 [14]: 28.6 µM; CC50 [15]: < 25 µM
Nc1cc(NCc2ccc(F)cc2)nc(N)n1	1.1	> 100						Not Active	inactive	1.8	37	inhibition at 10 µM (CYP2D6): 30%; inhibition at 10 µM (hERG (KCNH2)): > 50%
COc1ccccc1CNCc1ccc(CNCCCCCCCCCCCCNCc2ccc(CNCc3ccccc3OC)cc2)cc1	0.2	37.2	> 85	46	0.27	inactive	1.1					Ratio Ki [9]: 186
Nc1cc(OCc2ccccc2)nc(N)n1	0.6	> 100	> 85					Not Active	inactive	1.9	36	IC50 (Pteridine reductase 1): > 100 µM; inhibition at 10 µM (CYP2D6): < 30%; inhibition at 10 µM (hERG (KCNH2)): < 30%; GI50 [14]: > 60 µM; CC50 [15]: > 60 µM; Ratio Ki [9]: > 167

Reference: ChEMBL document CHEMBL4680181, “Identification of a 2,4-diaminopyrimidine scaffold targeting Trypanosoma brucei pteridine reductase 1 from the LIBRA compound library screening campaign” (Eur J Med Chem, 2020)
